Published values from different studies.
Effect on: enzyme activity
Action: inhibitor
EGFR: Epidermal growth factor receptor (EGFR, Homo sapiens, UniProt P00533)
EGFR L858R/T790M: Epidermal growth factor receptor (EGFR, Homo sapiens, UniProt P00533, L858R/T790M)
EGFR C797S/L858R/T790M: Epidermal growth factor receptor (EGFR, Homo sapiens, UniProt P00533, C797S/L858R/T790M)

C=CC(=O)Nc1cc(Nc2nc(N3CCc4sccc4C3)c3cccnc3n2)c(OC)cc1N1CCC(N(C)C)CC1  IC50 (EGFR; ELISA): > 1000 nM
COc1ccc(-c2nn(-c3ccc(S(C)(=O)=O)cc3)cc2C=N/N=c2\[nH]c(-c3ccc([N+](=O)[O-])cc3)cs2)cc1  IC50 (Epidermal growth factor receptor (EGFR, Homo sapiens, UniProt P00533, L858R)): 31 nM
C=C(Cl)C(=O)Nc1cc(Nc2nc(Nc3cnn(C)c3)c3sccc3n2)c(OC)cc1N1CCN(C)CC1  IC50 (EGFR L858R/T790M; ELISA): 173 nM
CCN(CC)C/C=N/NC(=O)Nc1cc2c(Nc3ccc(F)c(Cl)c3)ncnc2cc1O[C@H]1CCOC1  IC50 (EGFR L858R/T790M): 13.2 nM
O=C1c2c(O)cc(O)cc2OC(c2ccc(O)c(O)c2)C1O (stereo not drawn)  IC50 (EGFR; radiometric): 29000 nM
CCN(CC)CCCn1cccc1/C=N/NC(=O)Nc1cc2c(Nc3ccc(F)c(Cl)c3)ncnc2cc1O[C@H]1CCOC1  IC50 (EGFR): 0.5 nM
C=CC(=O)Nc1cc(Nc2nccc(Nc3cc(Cl)c(F)cc3C(C)(C)O)n2)c(OC)cc1N1CC[C@@H](N(C)C)C1  IC50 (EGFR; with preincubation): 226 nM
COc1ccc(-c2csc(Nc3ccc4c(O)ncnc4c3)n2)cc1  IC50 (EGFR; ELISA): 10.1 nM
C=C(Cl)C(=O)Nc1cc(Nc2nc(Nc3cnn(C)c3)c3sccc3n2)c(OC)cc1N(C)CCN(C)C  IC50 (EGFR; ELISA): 100 nM
C=CC(=O)Nc1cc(Nc2nccc(-c3cn(C4CC4)c4ccccc34)n2)c(OC)cc1N(C)CCN(C)C  IC50 (Epidermal growth factor receptor (EGFR, Homo sapiens, UniProt P00533, L861Q); TR-FRET): 1.07 nM
CC(C)Cc1ccc(-c2nn(-c3ccc(S(C)(=O)=O)cc3)cc2/C=N/N=c2\[nH]c(-c3ccc([N+](=O)[O-])cc3)cs2)cc1  IC50 (EGFR L858R/T790M): 164 nM
CN(C)C/C=N/NC(=O)Nc1cc2c(Nc3ccc(F)c(Cl)c3)ncnc2cc1O[C@H]1CCOC1  IC50 (EGFR L858R/T790M): 15.4 nM
COc1ccc(-c2nn(-c3ccc(S(C)(=O)=O)cc3)cc2/C=N/N=c2\[nH]c(-c3ccc(Br)cc3)cs2)cc1  IC50 (EGFR L858R/T790M): 31 nM
CCC(=O)Nc1cc(Nc2nc(N3CCc4sccc4C3)c3cccnc3n2)c(OC)cc1N1CCSCC1  IC50 (EGFR L858R/T790M; ELISA): > 1000 nM
COc1cc2c(Nc3ccc(OCCn4ccnc4[N+](=O)[O-])c(Cl)c3)ncnc2cc1OCCCN1CCOCC1  IC50 (EGFR; FRET): 190 nM
Oc1ncnc2cc(Nc3nc(-c4ccc(Br)cc4)cs3)ccc12  IC50 (EGFR; ELISA): 4.96 nM
C=C(Cl)C(=O)Nc1cc(Nc2nc(N3CCOCC3)c3sccc3n2)c(OC)cc1N(C)CCN(C)C  IC50 (EGFR C797S/L858R/T790M; ELISA): > 1000 nM
CN1CCN(C/C=N/NC(=O)Nc2cc3c(Nc4ccc(F)c(Cl)c4)ncnc3cc2O[C@H]2CCOC2)CC1  IC50 (EGFR L858R/T790M): 11.6 nM
COc1cccc(CNc2ncnc3cc(Cl)ccc23)c1  IC50 (EGFR; mobility shift): 1700 nM
Nc1ccc(-c2csc(Nc3ccc4c(O)ncnc4c3)n2)cc1  IC50 (EGFR; ELISA): 14.2 nM
O=C(N/N=C/CN1CCOCC1)Nc1cc2c(Nc3ccc(F)c(Cl)c3)ncnc2cc1O[C@H]1CCOC1  IC50 (EGFR L858R/T790M): 14.3 nM
COC(=O)/C=C/c1ccc2ncnc(Nc3cccc(C(F)(F)F)c3)c2c1  IC50 (EGFR; radiometric): 19.1 nM
O=C(N/N=C/CN1CCCCC1)Nc1cc2c(Nc3ccc(F)c(Cl)c3)ncnc2cc1O[C@H]1CCOC1  IC50 (EGFR): 0.1 nM
COc1cc2ncnc(NCc3cccs3)c2cc1OC  IC50 (EGFR; mobility shift): 35 nM
COc1cc2ncnc(Nc3ccc(OCCCn4ccnc4[N+](=O)[O-])c(Cl)c3)c2cc1OCCCN1CCOCC1  IC50 (EGFR; FRET): 180 nM
COc1cc2ncnc(NCCSc3ccc(Cl)cc3)c2cc1OC  IC50 (EGFR; mobility shift): 320 nM
COc1cc2ncnc(Nc3ccc(F)c(Cl)c3)c2cc1NC(=O)N/N=C/c1cccn1CCCN(C)C  IC50 (EGFR): 1.2 nM
O=[N+]([O-])c1ccc(-c2csc(Nc3ccc4c(O)ncnc4c3)n2)cc1  IC50 (EGFR; ELISA): 2.93 nM
C=C(Cl)C(=O)Nc1cc(Nc2nc(N3CCc4sccc4C3)c3sccc3n2)c(OC)cc1N(C)CCN(C)C  IC50 (EGFR C797S/L858R/T790M; ELISA): > 1000 nM
COc1cc2ncnc(Nc3ccc(F)c(Cl)c3)c2cc1NC(=O)N/N=C/c1cccn1CCN(C)C  IC50 (EGFR L858R/T790M): 21.7 nM
